From ChEMBL document CHEMBL3227985, “N-Alkylated 2-aminotetralins: central dopamine-receptor stimulating activity” (J Med Chem, 1979)
Active and inactive are the calls of the source. No cut-off for these calls is given here.

Assays:
[1] = test system: Rattus norvegicus; assay: Central noradrenaline receptor stimulating activity in Sprague-Dawley rat assessed as reduction in DOPA accumulation in hemispheral portion of cerebrum at 2 umol/kg, sc by spectrophotometric method; format: functional, organism-based
How it was run: (§1)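 Male Sprague-Dawley rats (200-350 g), reserpinized. Compounds dissolved in saline immediately before use, neutral pH, 10 mL/kg, given sc over a dose range. Aromatic-L-amino-acid decarboxylase inhibited (100 mg/kg). Dopa and 5-HTP accumulation measured spectrophotometrically in striatum, limbic forebrain and remaining hemispheral portions. ED50 = dose giving 50% of maximal reduction versus control portions, estimated from dose-response curves. Experiments run 9–12 a.m.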

[2] = test system: Rattus norvegicus; assay: Central serotonin receptor stimulating activity in Sprague-Dawley rat assessed as reduction in 5-HTP accumulation in limbic region of brain at 2 umol/kg, sc by spectrophotometric method; format: functional, organism-based; conditions: Limbic system; how it was run: as §1
[3] = test system: Rattus norvegicus; assay: Central serotonin receptor stimulating activity in Sprague-Dawley rat assessed as reduction in 5-HTP accumulation in striatum of brain at 2 umol/kg, sc by spectrophotometric method; format: functional, organism-based; how it was run: as §1
[4] = test system: Rattus norvegicus; assay: Central serotonin receptor stimulating activity in Sprague-Dawley rat assessed as reduction in 5-HTP accumulation in hemispheral portion of cerebrum at 2 umol/kg, sc by spectrophotometric method; format: functional, organism-based; how it was run: as §1
[5] = test system: Rattus norvegicus; assay: Toxicity in sc dosed Sprague-Dawley rat assessed as gross behaviour at ED50; format: organism-based; conditions: in vivo
[6] = test system: Rattus norvegicus; assay: Central dopamine receptor stimulating activity in Sprague-Dawley rat assessed as reduction in DOPA accumulation in limbic region of brain at 2 umol/kg, sc by spectrophotometric method; format: functional; conditions: Limbic system; how it was run: as §1

SMILES | Activity [1] | Activity [2] | Activity [3] | Activity [4] | Activity [5] | ED50 [6] [µmol/kg]
CCNC1CCc2c(cccc2OC)C1.Cl (stereo unspecified) | inactive | inactive | inactive | inactive | Non-toxic | –
Br.Oc1cccc2c1CCC(N1CCCCC1)C2 (stereo unspecified) | inactive | inactive | inactive | inactive | Non-toxic | > 5
CCCCCN(C)C1CCc2c(cccc2OC)C1.Cl (stereo unspecified) | inactive | inactive | inactive | inactive | Non-toxic | –
CCN(C)C1CCc2c(cccc2OC)C1.Cl (stereo unspecified) | inactive | inactive | inactive | inactive | Non-toxic | –
CCCCN(CCCC)C1CCc2c(cccc2OC)C1.Cl (stereo unspecified) | inactive | inactive | inactive | inactive | Non-toxic | –
COc1cccc2c1CCC(N1CCCCC1)C2.Cl (stereo unspecified) | inactive | inactive | inactive | inactive | Non-toxic | –
CCCN(C(C)C)C1CCc2c(cccc2OC)C1.Cl (stereo unspecified) | inactive | inactive | inactive | inactive | Non-toxic | –
Br.CCCCNC1CCc2c(O)cccc2C1 (stereo unspecified) | inactive | inactive | inactive | inactive | Non-toxic | > 5
Br.CC(C)NC1CCc2c(O)cccc2C1 (stereo unspecified) | inactive | inactive | inactive | inactive | Non-toxic | > 5
CCCCCNC1CCc2c(cccc2OC)C1.Cl (stereo unspecified) | inactive | inactive | inactive | inactive | Non-toxic | –
CCCCNC1CCc2c(cccc2OC)C1.Cl (stereo unspecified) | inactive | inactive | inactive | inactive | Non-toxic | –
Br.CCCCCNC1CCc2c(O)cccc2C1 (stereo unspecified) | inactive | inactive | inactive | inactive | Non-toxic | > 5
COc1cccc2c1CCC(N)C2.Cl (stereo unspecified) | inactive | inactive | inactive | inactive | Non-toxic | –
CNC1CCc2c(cccc2OC)C1.Cl (stereo unspecified) | inactive | inactive | inactive | inactive | Non-toxic | –
COc1cccc2c1CCC(NC(C)C)C2.Cl (stereo unspecified) | inactive | inactive | inactive | inactive | Non-toxic | > 5
Br.NC1CCc2c(O)cccc2C1 (stereo unspecified) | inactive | inactive | inactive | inactive | Non-toxic | > 5
COc1cccc2c1CCC(N(C)C)C2.Cl (stereo unspecified) | inactive | inactive | inactive | inactive | Non-toxic | –
CCN(CC)C1CCc2c(cccc2OC)C1.Cl (stereo unspecified) | inactive | inactive | inactive | inactive | Non-toxic | –
